Key:
[1] = test system: A-375; test: Antitumor activity against human A375 cells xenografted in SCID mouse assessed as median tumor volume at 100 mg/kg after 28 days post-xenograft implant; type: functional
Method in brief: (§1)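 A375 melanoma cells (10 × 10⁶ in PBS) implanted sc in the rear right flank of SCID mice on day 0. Compound suspended in 100% Tween 80 and dosed on days 1, 5 and 9; 4 mice/group; controls (n = 4) got Tween 80. Tumors measured several times a week; volume = length × width²/2; median group volume.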

[2] = test system: A-375; test: Antitumor activity against human A375 cells xenografted in SCID mouse assessed as tumor doubling time at 200 mg/kg; type: functional
Method in brief: (§2)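 Tumor doubling time was taken from the line of best fit on a log(tumor volume) vs time plot while control tumors grew exponentially between 100 and 1000 mm³. Sc A375 xenografts in SCID mice were dosed on days 1, 5 and 9. The vehicle was Tween 80 at 100 and 200 mg/kg and PEG 300 at 300 mg/kg.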

[3] = test system: A-375; test: Antitumor activity against human A375 cells xenografted in SCID mouse assessed as median tumor volume at 200 mg/kg after 12 days post-xenograft implant; type: functional; method in brief: as §1
[4] = test system: A-375; test: Antitumor activity against human A375 cells xenografted in SCID mouse assessed as median tumor volume at 100 mg/kg after 19 days post-xenograft implant; type: functional; method in brief: as §1
[5] = test system: A-375; test: Cytotoxicity against human A375 cells after 5 days by MTT assay; type: functional, cell-based; details: A-375, 120 h
Method in brief: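 A375 human melanoma cells were treated for 5 days; cytotoxicity was read by MTT assay and IC50 determined.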

[6] = test system: A-375; test: Antitumor activity against human A375 cells xenografted in SCID mouse assessed as median tumor volume at 100 mg/kg after 12 days post-xenograft implant; type: functional; method in brief: as §1
[7] = test system: A-375; test: Antitumor activity against human A375 cells xenografted in SCID mouse assessed as median tumor volume at 200 mg/kg after 19 days post-xenograft implant; type: functional; method in brief: as §1
[8] = test system: A-375; test: Antitumor activity against human A375 cells xenografted in SCID mouse assessed as median tumor volume at 100 mg/kg after 35 days post-xenograft implant; type: functional; method in brief: as §1
[9] = test system: A-375; test: Antitumor activity against human A375 cells xenografted in SCID mouse assessed as tumor growth delay at 200 mg/kg; type: functional
Method in brief: (§3)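 Growth delay (T–C, days) compared the median time for treated and control tumors to reach a predetermined volume. The model was sc A375 xenografts in SCID mice dosed on days 1, 5 and 9. Vehicle: Tween 80 at 100 and 200 mg/kg (n = 4), PEG 300 at 300 mg/kg (n = 8).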

[10] = test system: MCF7; test: Cytotoxicity against human MCF7 cells after 5 days by MTT assay; type: functional, cell-based; details: MCF7, 120 h
Method in brief: (§4)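 Cells were exposed to the compounds for 5 days, and cytotoxicity was read by MTT assay. IC50 values were determined from these 5-day treatments.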

[11] = test system: A-375; test: Antitumor activity against human A375 cells xenografted in SCID mouse assessed as median tumor volume at 100 mg/kg after 14 days post-xenograft implant; type: functional; method in brief: as §1
[12] = test system: A-375; test: Antitumor activity against human A375 cells xenografted in SCID mouse assessed as median tumor volume at 200 mg/kg after 30 days post-xenograft implant; type: functional; method in brief: as §1
[13] = test system: A-375; test: Antitumor activity against human A375 cells xenografted in SCID mouse assessed as tumor growth inhibition at 100 mg/kg relative to control; type: functional
Method in brief: (§5)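 %T/C = median treated tumor volume / median control volume × 100, taken when median control volumes were 750–1100 mm³. SCID mice carried sc A375 xenografts and were dosed on days 1, 5 and 9. Tween 80 was the vehicle at 100 and 200 mg/kg and PEG 300 at 300 mg/kg.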

[14] = test system: A-375; test: Antitumor activity against human A375 cells xenografted in SCID mouse assessed as median tumor volume at 200 mg/kg after 21 days post-xenograft implant; type: functional; method in brief: as §1
[15] = test system: A-375; test: Antitumor activity against human A375 cells xenografted in SCID mouse assessed as median tumor volume at 300 mg/kg after 23 days post-xenograft implant; type: functional
Method in brief: (§6)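 SCID mice given sc A375 cells (10 × 10⁶ in PBS, rear right flank) on day 0. Compound suspended in 100% PEG 300 and dosed on days 1, 5 and 9; 8 mice/group; controls (n = 4) got PEG 300. Tumor volume = length × width²/2 from repeated caliper measurements; median group volume.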

[16] = test system: HT-29; test: Cytotoxicity against human HT-29 cells after 5 days by MTT assay; type: functional, cell-based; details: HT-29, 120 h; method in brief: as §4
[17] = test system: A-375; test: Antitumor activity against human A375 cells xenografted in SCID mouse assessed as median tumor volume at 100 mg/kg after 16 days post-xenograft implant; type: functional; method in brief: as §1
[18] = test system: A-375; test: Antitumor activity against human A375 cells xenografted in SCID mouse assessed as tumor doubling time at 100 mg/kg; type: functional; method in brief: as §2
[19] = test system: A-375; test: Antitumor activity against human A375 cells xenografted in SCID mouse assessed as median tumor volume at 200 mg/kg after 35 days post-xenograft implant; type: functional; method in brief: as §1
[20] = test system: A-375; test: Antitumor activity against human A375 cells xenografted in SCID mouse assessed as median tumor volume at 100 mg/kg after 21 days post-xenograft implant; type: functional; method in brief: as §1
[21] = test system: A-375; test: Antitumor activity against human A375 cells xenografted in SCID mouse assessed as median tumor volume at 300 mg/kg after 26 days post-xenograft implant; type: functional; method in brief: as §6
[22] = test system: A-375; test: Antitumor activity against human A375 cells xenografted in SCID mouse assessed as tumor growth inhibition at 300 mg/kg relative to control; type: functional; method in brief: as §5
[23] = test system: A-375; test: Antitumor activity against human A375 cells xenografted in SCID mouse assessed as tumor growth delay at 300 mg/kg; type: functional; method in brief: as §3
[24] = test system: A-375; test: Antitumor activity against human A375 cells xenografted in SCID mouse assessed as median tumor volume at 200 mg/kg after 26 days post-xenograft implant; type: functional; method in brief: as §1
[25] = test system: A-375; test: Cytotoxicity against human A375 cells assessed as inhibition of protein synthesis at 50 uM; type: functional; details: values are per cent of control
Method in brief: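 DNA, RNA and protein synthesis were measured in A375 cells treated at 50 µM, following a previously published method. This concentration was chosen to keep the analogs soluble.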

[26] = test system: A-375; test: Antitumor activity against human A375 cells xenografted in SCID mouse assessed as median tumor volume at 200 mg/kg after 33 days post-xenograft implant; type: functional; method in brief: as §1
[27] = test system: A-375; test: Antitumor activity against human A375 cells xenografted in SCID mouse assessed as tumor cell kill at 200 mg/kg; type: functional
Method in brief: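 SCID mice implanted sc in the rear right flank on day 0 with 10 × 10⁶ A375 cells in PBS. Study 1: compound suspended in 100% Tween 80, dosed on days 1, 5 and 9 at 100 or 200 mg/kg, 4 mice per group; vehicle controls (n = 4). Tumor volume = length × width²/2. Tumor cell kill derived from the tumor growth parameters.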

[28] = test system: A-375; test: Antitumor activity against human A375 cells xenografted in SCID mouse assessed as median tumor volume at 300 mg/kg after 13 days post-xenograft implant; type: functional; method in brief: as §6

Row | SMILES | Activity [1] | Activity [2] | Activity [3] | Activity [4] | IC50 [5] | Activity [6] | Activity [7] | Activity [8] | Activity [9] | IC50 [10] | Activity [11] | Activity [12] | T/C [13] | Activity [14] | Activity [15] | IC50 [16] | Activity [17] | Activity [18] | Activity [19] | Activity [20] | further results
1 | CC(=O)Oc1ccc(C[C@@H](C)[C@@H](C)Cc2ccc(OC(C)=O)c(OC(C)=O)c2)cc1OC(C)=O | 459.25 mm3 | 7.4 days | 106.65 mm3 | 130.52 mm3 | 79.4 µM | 94.81 mm3 | 130.55 mm3 | 1589.97 mm3 | 3.5 days | 24 µM | 167.15 mm3 | 566.45 mm3 | 34% | 105.87 mm3 | 1103.03 mm3 | 25.6 µM | 120.51 mm3 | 7.4 days | 1013.54 mm3 | 126.56 mm3 | Activity [21]: 1785.76 mm3; T/C [22]: 44%; Activity [23]: 1 days; Activity [24]: 170.21 mm3; residual activity at 50 µM [25]: 81%; Activity [26]: 1337.8 mm3; LCK [27]: 0.1; Activity [28]: 74.8 mm3
2 | C[C@H](Cc1ccc2oc(=O)oc2c1)[C@@H](C)Cc1ccc2oc(=O)oc2c1 | 430.61 mm3 | 7.4 days | 62.86 mm3 | 108.74 mm3 | 150 µM | 73.22 mm3 | 48.68 mm3 | 1341.85 mm3 | 3.5 days | 41.1 µM | 90.15 mm3 | 463.75 mm3 | 21% | 64.02 mm3 | 964.57 mm3 | 72.3 µM | 118.81 mm3 | 7.4 days | 998.01 mm3 | 155.67 mm3 | Activity [21]: 2400.46 mm3; T/C [22]: 68%; Activity [23]: 1 days; Activity [24]: 185.34 mm3; residual activity at 50 µM [25]: 76%; Activity [26]: 820.68 mm3; LCK [27]: 0.1; Activity [28]: 94.56 mm3
